Assay results from different studies.
Compare with care: the assays were run in different laboratories.
Target: Mitogen-activated protein kinase 3 (MAPK3, Homo sapiens, UniProt P27361)

Cc1ccc(NC(=O)c2ccnc(C(F)(F)F)c2)cc1-c1cc(OCCO)nc(N2CCOCC2)c1 — remaining binding (binding; 1 µM): 100%
N#Cc1ccc(NC(=O)Nc2ccccc2)cc1 — remaining binding (cell-free assay, competition with immobilised ligand; 25 µM): 100%
C[C@H]1CC[C@H](n2c3cnccc3c3cnc(Nc4ccc5c(n4)CCN(C(=O)CO)C5)nc32)CC1 — remaining signal (cell-free assay; 1 µM): 100%
CCCCC(=O)Nc1ccc(-c2ccc3ncn(CCC)c(=O)c3c2)cn1 — remaining binding (binding, competition with immobilised ligand; 0.5 µM): 97%
C#Cc1cc(-c2cc(Nc3nc(N[C@@H](C)c4ccc(F)cn4)ncc3Cl)n[nH]2)ccc1C=O — inhibition (enzyme activity, inhibitor; 0.2 µM): 5.48%
CC#CC(=O)N1CCC[C@H]1c1nc(-c2ccc(C(=O)Nc3ccccn3)cc2)c2c(N)nccn12 — inhibition (enzyme activity, inhibitor; 1 µM): 12%
O=C(O)CCC(=O)OCCN(Cc1ccc(Oc2ccc([N+](=O)[O-])cc2)cc1)C(=O)C(Cl)Cl — inhibition (enzyme activity, inhibitor, ADP detection; 10 µM): 49.3%
C=CC(=O)N1CCC[C@@H](n2nc(-c3ccc(Oc4ccccc4)cc3)c3c(N)ncnc32)C1 — inhibition (enzyme activity, inhibitor; 1 µM): 3%
Cc1cc(O)c(-c2ccc([C@@H](C)CN(C)C)cc2)c2c1[nH]c(=O)c1sccc12 — inhibition (enzyme activity, inhibitor; 0.1 µM): 15.1%
c1ccc(-c2ccc3c(c2)NC(C2Nc4cc(-c5ccccc5)ccc4O2)O3)cc1 (stereo not shown) — inhibition (enzyme activity, inhibitor, ADP detection; 10 µM): 54.7%
